{"data": "Measurements of several laboratories", "method": "competition with immobilised ligand", "RPS6KA6 N-terminal kinase domain": "Ribosomal protein S6 kinase alpha-6, N-terminal kinase domain (RPS6KA6, Homo sapiens, UniProt Q9UK32)", "RPS6KA6 C-terminal kinase domain": "Ribosomal protein S6 kinase alpha-6, C-terminal kinase domain (RPS6KA6, Homo sapiens, UniProt Q9UK32)", "note": "Protocols differ between the studies behind these lines."}
{"Compound": "CS(=O)(=O)N1CCCC(NC(=O)[C@H](CCC2CCCCC2)NC(=O)c2ccc(CNC(=O)c3cnc4ccccn34)cc2)C1 (some centres unmarked)", "target": "RPS6KA6 N-terminal kinase domain", "assay": "cell-free assay", "conditions": "0.1 µM", "remaining binding": "97%"}
{"Compound": "COc1cnc(Nc2cccc(S(N)(=O)=O)c2)nc1N1CCN(c2ccccc2)C(=O)C1", "target": "RPS6KA6 N-terminal kinase domain", "assay": "binding", "conditions": "1 µM", "remaining binding": "79%"}
{"Compound": "Cc1nc(C2CCN(C(=O)c3ccc(OC(F)(F)F)cc3N)CC2)c2ncc(N3CCN(C)CC3)cc2n1", "target": "RPS6KA6 C-terminal kinase domain", "assay": "cell-free assay", "conditions": "1 µM", "remaining binding": "100%"}
{"Compound": "C[C@@H]1CCN(c2nccc(-c3cnn4ncccc34)n2)C1", "target": "RPS6KA6 C-terminal kinase domain", "assay": "binding", "conditions": "1 µM", "remaining binding": "66%"}
{"Compound": "O=C(NCCCN1CCOCC1)c1ccc(Nc2ncc(Cl)c(-c3ccc(Cl)s3)n2)cc1", "target": "RPS6KA6 C-terminal kinase domain", "assay": "binding", "conditions": "1 µM", "remaining binding": "85%"}
{"Compound": "COc1ccnn2ncc(-c3ccnc(N(C)C)n3)c12", "target": "RPS6KA6 C-terminal kinase domain", "assay": "binding", "conditions": "1 µM", "remaining binding": "100%"}
{"Compound": "CN(C)c1ncnc(-c2ccc3nc(Nc4cc(CN5CCN(C(=O)CC(F)(F)F)CC5)ccn4)[nH]c3c2)c1Cl", "target": "RPS6KA6 C-terminal kinase domain", "assay": "cell-free assay", "conditions": "1 µM", "remaining binding": "81%"}
{"Compound": "FC(F)(F)Oc1cccc(-c2cnc3ccc(-c4ccncc4)nn23)c1", "target": "RPS6KA6 N-terminal kinase domain", "assay": "binding", "conditions": "5 µM", "remaining binding": "64%"}
{"Compound": "F[C@@H]1CCN(c2nccc(-c3cnn4ncccc34)n2)C1", "target": "RPS6KA6 N-terminal kinase domain", "assay": "binding", "conditions": "1 µM", "remaining binding": "82%"}
{"Compound": "O=C(NCCCN1CCOCC1)c1ccc(Nc2nccc(-c3cc4ccccc4s3)n2)cc1", "target": "RPS6KA6 N-terminal kinase domain", "assay": "binding", "conditions": "1 µM", "remaining binding": "67%"}
{"Compound": "NS(=O)(=O)c1cc(NC(=O)C2(c3ccccc3Cl)CC2)ccc1Oc1cccc(Cl)c1", "target": "RPS6KA6 C-terminal kinase domain", "assay": "cell-free assay", "conditions": "1 µM", "remaining binding": "96%"}
{"Compound": "c1cnn2ncc(-c3ccnc(N4CCC45COC5)n3)c2c1", "target": "RPS6KA6 N-terminal kinase domain", "assay": "binding", "conditions": "1 µM", "remaining binding": "58%"}
{"Compound": "COc1cnc(Nc2cccc(S(N)(=O)=O)c2)nc1N1CCN(c2ccccc2)CC1", "target": "RPS6KA6 C-terminal kinase domain", "assay": "binding", "conditions": "1 µM", "remaining binding": "69%"}
{"Compound": "O=C1NC(c2ccccn2)Sc2ccccc21 (centres unmarked)", "target": "RPS6KA6 N-terminal kinase domain", "assay": "cell-free assay", "conditions": "1 µM", "remaining binding": "96%"}
{"Compound": "O=C(c1ccc(Nc2ncc(Cl)c(-c3cc4ccccc4s3)n2)cc1)N1CCC(N2CCCC2)CC1", "target": "RPS6KA6 N-terminal kinase domain", "assay": "binding", "conditions": "1 µM", "remaining binding": "46%"}
{"Compound": "O=C(O)c1cc(-c2ccc(C3CCNCC3)cc2)c2ccc(-c3ccc(C(F)(F)F)cc3)cc2c1", "target": "RPS6KA6 N-terminal kinase domain", "assay": "cell-free assay", "conditions": "1 µM", "remaining binding": "100%"}
{"Compound": "Cc1cnn2ncc(-c3ccnc(N(C)C)n3)c2c1", "target": "RPS6KA6 C-terminal kinase domain", "assay": "binding", "conditions": "1 µM", "remaining binding": "100%"}
{"Compound": "O=C(NCC1CCOCC1)c1n[nH]cc1NC(=O)c1c(F)cccc1F", "target": "RPS6KA6 C-terminal kinase domain", "assay": "binding", "conditions": "1 µM", "remaining binding": "99%"}
{"Compound": "N[C@H]1CCN(c2nccc(-c3cnn4ncccc34)n2)C1", "target": "RPS6KA6 C-terminal kinase domain", "assay": "binding", "conditions": "1 µM", "remaining binding": "86%"}
{"Compound": "c1cncc(-c2cccc(Nc3nccc(NC4CCCCC4)n3)c2)c1", "target": "RPS6KA6 C-terminal kinase domain", "assay": "binding", "conditions": "10 µM", "remaining binding": "87%"}
